No end group written: not given here.
How the values were obtained:
[1] = system: SCNH2 receptor in enriched MB435 cells; assay: FACS binding inhibition assay with bSCNH2/SA488, enriched MB435; set-up: species or system human; details: enriched MB435, 50 μM peptide, 5 μM bSCNH2 + 10 μg/ml SA488, FACS
[2] = system: endothelial and tumor cells; assay: Cell migration/invasion assays, endothelial and tumor cells; format: cell-based, human; details: SCNH2 10 pM, APL-13 10 nM, SM inhibitors 10 μM, n = 3
How it was run: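 Chemotaxis plates: agonist peptides and 10 μM small-molecule inhibitors or 100 μg/ml immune IgG in FBS-free medium in the lower wells; 8000-10,000 cells/well (e.g. HUVEC) in FBS-free medium on the upper membrane, uncoated for migration or rat-tail collagen I-coated for invasion. Incubated 5-24 h at 37 °C/5% CO2/100% humidity. Membranes methanol-fixed, stained with 0.5% crystal violet, upper cells removed, underside cells photographed and counted.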

PI3K/Akt in MCF-7 cells = assay: Western blot, peptide-induced PI3K/Akt phosphorylation in MCF-7; format: cell-based, human
PI3K/Akt in HMEC-1 cells = assay: Western blot, peptide-induced PI3K/Akt phosphorylation in HMEC-1; format: cell-based, human
HUVEC cells = assay: Cell migration assay, HUVEC; format: cell-based, human; details: for peptide response hierarchy in molar potency for mediating cell movement: HUVEC migration
How it was run: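 Transwell-type chemotaxis plate with uncoated membrane. Test peptides and VEGF-A, at a range of concentrations, in FBS-free medium in bottom wells; 8000–10,000 HUVEC/well in FBS-free medium on top. Incubated 5–24 h at 37°C/5% CO2/100% humidity. Membranes methanol-fixed 5 min and stained with 0.5% crystal violet; upper cells removed. Bottom adherent cells photographed and counted.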

[3] = system: P-PI3K/Akt in NMuMG cells; assay: Western blot, phosphorylation of PI3K/Akt in NMuMG; format: cell-based, murine; details: maximum of dose response
rat aortic rings = assay: Rat aortic ring assay; format: cell-based; details: 6 days, p < 0.05
[4] = system: PI3K/Akt and p44/42 MAPK signaling pathways; assay: CTX/PTX sensitivity assay; format: cell-based
[5] = system: P-p44/42 MAPK in NMuMG cells; assay: Western blot, phosphorylation of p44/42 MAPK in NMuMG; format: cell-based, murine; details: maximum of dose response
[6] = system: CAM of 10-day-old shell-less embryos; assay: Chorioallantoic membrane in chick embryo; format: in vivo; details: 66 hours
[7] = system: p44/42 MAPK signaling pathway in MCF-7 cells
[8] = system: p44/42 MAPK in HMEC-1 cells

Compound: luteinizing hormone-releasing hormone [LHRH]
- block of the binding of bSCNH2 [1]: ineffective

Compound: CC(C)(C)Cn1c(N)nc2ccc(-c3[nH]c(C(C)(C)C)nc3-c3ccc(F)cc3)nc21 [LY2228820]
- suppression of SCNH2 and APL-13 induced cell migration and invasion [2]: effectively suppressed

Compound: c1cc(CN2CCCNCCNCCCNCC2)ccc1CN1CCCNCCNCCCNCC1 [AMD3100]
- suppression of SCNH2 and APL-13 induced cell migration and invasion [2]: effectively suppressed

Compound: O=c1cc(N2CCOCC2)oc2c(-c3ccccc3)cccc12 [LY294002]
- block of APL-13 induced phosphorylation of PI3K/Akt (PI3K/Akt in MCF-7 cells): 75%
- block of SCNH2 induced phosphorylation of PI3K/Akt (PI3K/Akt in MCF-7 cells): 93%
- suppression of SCNH2 and APL-13 induced cell migration and invasion [2]: effectively suppressed
- inhibition of APL-13 induced phosphorylation of PI3K/Akt (PI3K/Akt in HMEC-1 cells): 98%
- inhibition of SCNH2 induced phosphorylation of PI3K/Akt (PI3K/Akt in HMEC-1 cells): 96%

Compound: Apelin-13 [APL-13]
- peptide response hierarchy in molar potency for mediating cell movement (HUVEC cells): SCNH2 > VEGF-A > APL-13
- maximal stimulating concentration (HUVEC cells; cell migration, dose-response on HUVEC): 10 nM
- maximum P-PI3K/Akt compared to the control [3]: 8 folds
- concentration inducing maximal vessel sprouting (rat aortic rings): 10 nM
- effect of CTX on peptide signaling (kinase activation) ([4]; CTX treatment, Western blot): indifferent
- effect of PTX on peptide signaling (kinase activation) ([4]; PTX pretreatment overnight, 100 pM peptide 10 min): sensitive
- block of the binding of bSCNH2 [1]: ineffective
- maximum P-p44/42 MAPK compared to the control [5]: 5 folds
- neovascularization at all of the tested concentrations ([6]; angiogenic index, p < 0.005): dramatically induced neovascularization
- concentration inducing the maximum neovascularization ([6]; p < 0.005, no statistical difference to VEGF-A at 1 nM): 100 nM

Compound: gastrin-releasing peptide (VPLPAGGGTVLTKMYPRGNHWAVGHLM-NH2; UniProt P07492 24-50, looked up) [GRP]
- block of the binding of bSCNH2 [1]: ineffective

Compound: adrenomedullin [AM]
- block of the binding of bSCNH2 [1]: ineffective

Compound: oxytocin [OXT]
- block of the binding of bSCNH2 [1]: ineffective

Compound: vascular endothelial growth factor A [VEGF-A]
- peptide response hierarchy in molar potency for mediating cell movement (HUVEC cells): SCNH2 > VEGF-A > APL-13

Compound: arginine vasopressin [AVP]
- block of the binding of bSCNH2 [1]: ineffective

Compound: N#CC(=C(/N)Sc1ccccc1N)/C(C#N)=C(/N)Sc1ccccc1N [U0126]
- suppression of APL-13 induced phosphorylation of p44/42 MAPK [7]: 97%
- suppression of SCNH2 induced phosphorylation of p44/42 MAPK [7]: 97%
- suppression of APL-13 induced phosphorylation of p44/42 MAPK [8]: 95%
- suppression of SCNH2 induced phosphorylation of p44/42 MAPK [8]: 98%
- suppression of SCNH2 and APL-13 induced cell migration and invasion [2]: effectively suppressed
